Experimental data published in article PMC4980721 (Cellular and molecular gastroenterology and hepatology, 2016).
Values joined by “and” are separate entries in the source; they are usually repeats but may differ in a detail not shown here. Equal entries are not always repeated.

Legend:
SW620 cells [1] = experiment: Apparent association time constant by flow cytometry; type: binding, human; conditions: from k = 0.83 min^−1
[2] = test system: human proximal colon FFPE specimens; experiment: Immunofluorescence of proximal human colon specimens with claudin-1 peptide; conditions: human proximal colon FFPE sections, 5 µM peptide 10 min at RT
Outline: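 FFPE sections (5 µm) deparaffinized. Antigen retrieval: boiling 10 mM sodium citrate, 0.05% Tween, pH 6.0, then sub-boiling 15 min. Protein serum block 15 min RT. 5 µM Cy5.5-labeled peptide 10 min RT, then anti-claudin-1 (1:200) overnight and AF488 secondary (1:500) 1 h RT, DAPI mount. Equal exposure; mean intensity from three 20×20 µm² boxes within epithelium per image, avoiding saturation.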

SW480 cells = experiment: Cell binding assay, confocal microscopy; type: cell-based, human
Outline: (§1)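 Cells grown in DMEM + 10% FBS + 1% penicillin/streptomycin at 37°C, 5% CO2, then seeded at ~0.5×10^6 cells/mL on coverslips. Next day, 10 µM Cy5.5-labeled test peptide or Cy5.5-labeled control peptide added for 1 h at 4°C. Fixed in 4% PFA 10 min RT, DAPI counterstain, confocal imaging. Intensities from 10 random cells in 3 independent images; one-way ANOVA.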

SW620 cells [3] = experiment: Cell binding assay, confocal microscopy; type: cell-based, human
Outline: as §1

HCT116 cells = experiment: Cell binding assay, confocal microscopy; type: cell-based, human
claudin-1 (CLDN1) = experiment: siRNA knockdown of claudin-1 expression, peptide and antibody staining; type: cell-based, human; conditions: control and CLDN1 siRNA, confocal
Outline: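 SW620 cells seeded at 0.2×10^6 cells/mL, transfected with DharmaFECT1 plus 25 nM CLDN1 SMARTpool or control siRNA for 72 h, then passaged onto coverslips. Knockdown checked by western blot. Staining: 5 µM Cy5.5-labeled peptide or control peptide 30 min at 4°C, then 4% PFA fixation; or methanol fixation, anti-CLDN1 5 µg/mL 1 h RT, AF488 secondary. Two-way ANOVA on average intensity (10 cells/slide, 2 slides/condition).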

RTSPSSR [RTS*-Cy5.5]
time constant / time scale for binding corresponding to k (SW620 cells [1]): < 1.2 min and ~ 1.2 min | mean (±std) fluorescence intensity, SSA ([2]; n = 11 SSA): 20.1±13.3 | mean (±std) fluorescence intensity, normal ([2]; n = 28 normal): 9.1±6.0

SPTSSRR [SPT*-Cy5.5]
binding to cell surface on confocal microscopy (SW480 cells): minimal binding | binding to cell surface on confocal microscopy (SW620 cells [3]): minimal binding | binding to cell surface on confocal microscopy (HCT116 cells): minimal binding | binding / signal in SW620 cells transfected with siCL or siCLDN1 (claudin-1 (CLDN1)): minimal binding
